According to ChEMBL document CHEMBL1133331, “Guanylpiperidine peptidomimetics: potent and selective bis-cation inhibitors of factor Xa” (Bioorg Med Chem Lett, 2000):

Key:
[1] = biological target: T1, Coagulation factor X (Homo sapiens, UniProt P00742); assay: In vitro inhibition of human Coagulation factor X.
[2] = biological target: Serine protease 1 (Homo sapiens, UniProt P07477); assay: In vitro inhibition of human trypsin.
Procedure, shortened: (§1)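 Purified human enzymes (plasmin, thrombin/factor IIa, trypsin) were each tested for inhibitor-dependent cleavage of a chromogenic substrate. IC50 is the concentration that blocks 50% of substrate cleavage.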

[3] = Concentration required to inhibit the activation of human prothrombin in a preformed complex of factor Xa, factor IIa and phospholipid in vitro; details: in the assay text read “factor Va” for “factor IIa”
Procedure, shortened: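 The assembled prothrombinase complex was assayed with its natural substrate, prothrombin, to measure inhibition of prothrombin activation. IC50 is the concentration giving 50% inhibition.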

[4] = biological target: Plasminogen (Homo sapiens, UniProt P00747); assay: In vitro inhibition of human plasmin.; procedure, shortened: as §1
[5] = biological target: Prothrombin (Homo sapiens, UniProt P00734); assay: In vitro inhibition of human thrombin.; procedure, shortened: as §1
[6] = Ratio of inhibitory concentration of prothrombinase to that of human factor Xa was determined
[7] = biological target: T1, Coagulation factor X; assay: Concentration required to inhibit the cleavage of the chromogenic substrate by human enzyme Coagulation factor X in vitro
[8] = biological target: T1, Coagulation factor X; assay: In vitro inhibitory activity against human Coagulation factor X
[9] = biological target: T1, Coagulation factor X; assay: Concentration required for classical fast inhibition of cleavage of the chromogenic substrate by human enzyme Coagulation factor X in vitro

T1 sequence (P00742 41-179 limits assumed): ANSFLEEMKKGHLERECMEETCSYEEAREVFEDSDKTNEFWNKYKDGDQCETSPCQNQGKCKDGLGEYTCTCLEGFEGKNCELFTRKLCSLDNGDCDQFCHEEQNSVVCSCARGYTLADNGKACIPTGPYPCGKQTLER
T1 sequence (P00742 235-488 limits assumed): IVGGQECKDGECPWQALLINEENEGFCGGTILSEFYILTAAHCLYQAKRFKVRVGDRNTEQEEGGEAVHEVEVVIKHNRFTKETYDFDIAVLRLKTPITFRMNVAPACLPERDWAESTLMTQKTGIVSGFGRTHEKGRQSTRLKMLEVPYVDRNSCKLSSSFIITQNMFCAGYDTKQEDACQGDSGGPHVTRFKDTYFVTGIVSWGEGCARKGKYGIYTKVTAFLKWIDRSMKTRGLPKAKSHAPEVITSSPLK
Chain of Serine protease 1 (P07477 whole entry): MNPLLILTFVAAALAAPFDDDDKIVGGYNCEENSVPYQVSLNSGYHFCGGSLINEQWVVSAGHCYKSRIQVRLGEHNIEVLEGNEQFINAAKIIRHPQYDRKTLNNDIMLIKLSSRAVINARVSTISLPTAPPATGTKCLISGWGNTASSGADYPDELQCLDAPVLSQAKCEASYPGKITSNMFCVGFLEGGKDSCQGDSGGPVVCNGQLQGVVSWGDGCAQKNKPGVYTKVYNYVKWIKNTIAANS
Chain of Plasminogen (P00747 97-580 limits assumed): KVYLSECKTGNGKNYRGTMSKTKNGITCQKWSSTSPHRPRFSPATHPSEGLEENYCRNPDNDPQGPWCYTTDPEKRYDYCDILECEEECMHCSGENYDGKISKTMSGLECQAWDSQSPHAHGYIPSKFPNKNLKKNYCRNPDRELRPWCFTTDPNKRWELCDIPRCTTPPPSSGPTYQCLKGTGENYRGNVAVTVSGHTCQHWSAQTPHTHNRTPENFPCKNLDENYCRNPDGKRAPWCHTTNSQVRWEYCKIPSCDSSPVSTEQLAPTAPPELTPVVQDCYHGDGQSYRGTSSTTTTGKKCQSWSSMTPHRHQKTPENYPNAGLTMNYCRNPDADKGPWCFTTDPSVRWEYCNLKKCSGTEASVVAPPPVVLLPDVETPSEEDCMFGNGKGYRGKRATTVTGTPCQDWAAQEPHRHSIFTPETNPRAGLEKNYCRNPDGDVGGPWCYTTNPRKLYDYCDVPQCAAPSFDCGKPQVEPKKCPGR
Chain of Plasminogen (P00747 581-810 limits assumed): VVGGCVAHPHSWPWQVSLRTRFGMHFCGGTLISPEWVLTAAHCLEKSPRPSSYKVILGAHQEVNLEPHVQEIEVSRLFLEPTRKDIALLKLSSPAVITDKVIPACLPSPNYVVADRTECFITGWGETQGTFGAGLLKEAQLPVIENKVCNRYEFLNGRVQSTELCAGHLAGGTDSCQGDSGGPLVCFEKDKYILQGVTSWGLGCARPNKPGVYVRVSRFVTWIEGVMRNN

Compound	IC50 [1]	IC50 [2]	IC50 [3]	IC50 [4]	IC50 [5]	Ratio [6]	IC50 [7]	Ki [8]	Ki [9]
N=C(N)N1CCCC(C[C@@H](NS(=O)(=O)Cc2ccccc2)C(=O)NCC(=O)N[C@H]2CCCN(C(=N)N)C2O)C1 (single isomer, unassigned) [listing 1 of 2 here]	1.2 nM	120 nM	4.2 nM	919 nM	> 2500 nM	–	–	–	–
COC(=O)c1cccc(CS(=O)(=O)N[C@H](CC2CCN(C(=N)N)CC2)C(=O)NCC(=O)N[C@H]2CCCN(C(=N)N)C2O)c1 (some centres undefined)	2.2 nM	145 nM	–	387 nM	> 2500 nM	–	–	–	–
N=C(N)N1CCCC(C[C@@H](NS(=O)(=O)Cc2ccccc2)C(=O)NCC(=O)N[C@H]2CCCN(C(=N)N)C2O)C1 (stereo in doubt) [listing 1 of 2 here]	–	–	–	–	–	3.6	–	–	–
N=C(N)N1CCC(C[C@@H](NS(=O)(=O)Cc2ccccc2)C(=O)NCC(=O)N[C@H]2CCCN(C(=N)N)C2O)CC1 (some centres undefined)	0.83 nM	169 nM	3.1 nM	869 nM	> 2500 nM	3.7	–	–	–
N=C(N)N1CCCC(C[C@@H](NS(=O)(=O)Cc2ccccc2C(=O)O)C(=O)NCC(=O)N[C@H]2CCCN(C(=N)N)C2O)C1 (stereo in doubt)	4.2 nM	33 nM	–	> 2500 nM	352 nM	–	–	–	–
N=C(N)N1CCCC(C[C@@H](NS(=O)(=O)Cc2ccccc2)C(=O)NCC(=O)N[C@H]2CCCN(C(=N)N)C2O)C1 (single isomer, unassigned) [listing 2 of 2 here]	–	–	–	–	–	2	–	–	–
N=C(N)N1CCCC(C[C@@H](NS(=O)(=O)Cc2ccccc2)C(=O)NCC(=O)N[C@H]2CCCN(C(=N)N)C2O)C1 (stereo in doubt) [listing 2 of 2 here]	0.92 nM	31 nM	3.3 nM	726 nM	> 2500 nM	–	–	–	–
N=C(N)NCCC[C@@H](NC(=O)OCc1ccccc1)C(=O)NCC(=O)N[C@H]1CCCN(C(=N)N)C1O (stereo in doubt) [listing 1 of 2 here]	–	–	–	–	–	3.8	–	–	–
N=C(N)NCCC[C@@H](NC(=O)OCc1ccccc1)C(=O)NCC(=O)N[C@H]1CCCN(C(=N)N)C1O (single isomer, unassigned) [listing 1 of 2 here]	35 nM	–	7.9 nM	–	–	–	–	–	–
N=C(N)N1CCCC(C[C@@H](NS(=O)(=O)Cc2ccccc2C(=O)O)C(=O)NCC(=O)N[C@H]2CCCN(C(=N)N)C2O)C1 (single isomer, unassigned)	2.1 nM	240 nM	–	2500 nM	> 2500 nM	–	–	–	–
COC(=O)c1ccccc1CS(=O)(=O)N[C@H](CC1CCCN(C(=N)N)C1)C(=O)NCC(=O)N[C@H]1CCCN(C(=N)N)C1O (stereo in doubt; form 1)	1.37 nM	15 nM	–	1950 nM	1100 nM	–	–	–	–
N=C(N)N1CCC(C[C@@H](NS(=O)(=O)Cc2ccccc2C(=O)O)C(=O)NCC(=O)N[C@H]2CCCN(C(=N)N)C2O)CC1 (some centres undefined)	5.7 nM	447 nM	12 nM	2500 nM	> 2500 nM	2.3	5.3 nM	–	–
N=C(N)NCCC[C@@H](NC(=O)OCc1ccccc1)C(=O)NCC(=O)N[C@H]1CCCN(C(=N)N)C1O (stereo in doubt) [listing 2 of 2 here]	0.9 nM	–	3.4 nM	–	–	–	–	–	–
CCOC(=O)c1ccc(CCOC(=O)N[C@H](CC2CCN(C(=N)N)CC2)C(=O)NCC(=O)N[C@H]2CCCN(C(=N)N)C2O)cc1 (some centres undefined)	–	158 nM	–	1440 nM	> 2500 nM	–	–	16 nM	–
N=C(N)N1CCC(C(NS(=O)(=O)Cc2ccccc2)C(=O)NCC(=O)N[C@H]2CCCN(C(=N)N)C2O)CC1 (some centres undefined)	1.1 nM	25 nM	–	678 nM	> 2500 nM	–	–	–	–
N=C(N)N1CCC(C[C@@H](NS(=O)(=O)Cc2cccc(C(=O)O)c2)C(=O)NCC(=O)N[C@H]2CCCN(C(=N)N)C2O)CC1 (some centres undefined)	4.3 nM	211 nM	14 nM	231 nM	> 2500 nM	0.9	–	–	16 nM
N=C(N)N1CCC(C[C@@H](NS(=O)(=O)Cc2ccccc2-n2cnnn2)C(=O)NCC(=O)N[C@H]2CCCN(C(=N)N)C2O)CC1 (some centres undefined)	2.6 nM	537 nM	69 nM	872 nM	> 2500 nM	3	–	–	23 nM
COC(=O)c1ccccc1CS(=O)(=O)N[C@H](CC1CCN(C(=N)N)CC1)C(=O)NCC(=O)N[C@H]1CCCN(C(=N)N)C1O (some centres undefined)	0.94 nM	147 nM	–	965 nM	> 2500 nM	–	–	–	–
N=C(N)NCCC[C@@H](NC(=O)OCc1ccccc1)C(=O)NCC(=O)N[C@H]1CCCN(C(=N)N)C1O (stereo in doubt; 1)	34.9 nM	115 nM	–	> 2500 nM	> 2500 nM	–	–	–	–
COC(=O)c1ccccc1CS(=O)(=O)N[C@H](CC1CCCN(C(=N)N)C1)C(=O)NCC(=O)N[C@H]1CCCN(C(=N)N)C1O (stereo in doubt; form 2)	1.08 nM	124 nM	–	894 nM	> 2500 nM	–	–	–	–
COC(=O)N[C@H](CC1CCN(C(=N)N)CC1)C(=O)NCC(=O)N[C@H]1CCCN(C(=N)N)C1O (some centres undefined)	–	412 nM	–	> 2500 nM	> 2500 nM	–	–	23 nM	–
N=C(N)NCCC[C@@H](NS(=O)(=O)Cc1ccccc1)C(=O)NCC(=O)N[C@H]1CCCN(C(=N)N)C1O (some centres undefined)	0.9 nM	75 nM	–	1190 nM	> 2500 nM	–	–	–	–
N=C(N)NCCC[C@@H](NC(=O)OCc1ccccc1)C(=O)NCC(=O)N[C@H]1CCCN(C(=N)N)C1O (single isomer, unassigned) [listing 2 of 2 here]	–	–	–	–	–	0.23	–	–	–
